# Shown are actives, neighbours in structure and some others; about 5.9% of the full set was active somewhere.
# Pf Dd2 growth: blocks growth of Plasmodium falciparum Dd2 parasites | P. falciparum Dd2 growth, SYBR Green, 72 h; hits give low values | activity change, % at 10 µM | 94,000 tested, 2.3% active; in the data active = activity change below about -80%; inconclusive = no clear call, values can overlap the other calls
# GASC1 inh: inhibitors of human demethylase GASC-1 KDM4C | Q9H3R0 | GST-KDM4C 2-372, H3K9me3 peptide, LANCE TR-FRET | inhibition, % at 12.5 µM | 96,000 tested, 0.15% active;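 active = mean replicate inhibition above about 25%, with at least 55% of replicates also reaching it, limit read from the data, passing the limit was not always enough; inconclusive = only one of those two conditions met; inactive = neither condition met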
# Target sequence (Q9H3R0 2-372 limits assumed): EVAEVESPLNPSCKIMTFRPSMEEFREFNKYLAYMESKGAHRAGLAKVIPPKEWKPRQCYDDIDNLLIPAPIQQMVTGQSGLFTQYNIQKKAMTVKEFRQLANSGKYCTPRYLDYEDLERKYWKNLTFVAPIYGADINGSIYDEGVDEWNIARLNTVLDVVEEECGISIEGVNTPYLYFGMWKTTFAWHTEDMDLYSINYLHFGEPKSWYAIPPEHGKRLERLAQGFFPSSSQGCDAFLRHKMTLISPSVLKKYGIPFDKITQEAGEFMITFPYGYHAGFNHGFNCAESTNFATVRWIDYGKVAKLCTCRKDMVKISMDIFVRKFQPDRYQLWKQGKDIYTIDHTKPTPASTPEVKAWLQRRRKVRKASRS
#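 System – N-terminal GST-fused human GASC-1 (KDM4C) fragment, residues 2-372 · Input – enzyme final amount 10 nM · Technique – LANCE TR-FRET, Eu antibody, ULight-streptavidin, EDTA, ex 340 nm, em 618/671 nm · Medium – HEPES buffer, pH 7.5, plus ascorbate · Incubation – enzyme reaction 30 min, then detection 60 min, both room temperature · Reagent – H3K9me3 peptide with Fe(II)/2OG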
# IDH1 R132H inh: IDH1 R132H (human) inhibition; O75874; IDH1 R132H reductase, diaphorase/resazurin fluorescence, 60 min; inhibition, % at 10 µM; 70,000 tested, 0.18% active; in the data active = inhibition above about 34%; inconclusive = no clear call, values can overlap the other calls; inactive = below about 11%;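 also: 0% = DMSO and 100% = no enzyme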
# T cruzi growth-1: T. cruzi proliferation inhibition; T. cruzi beta-gal in NIH3T3, GalScreen luminescence, 90 h; inhibition, % at 8.34 µM; 77,000 tested, 5.9% active;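 active = mean inhibition above about 93%, with at least 55% of replicates each passing it, limit read from the data, passing the limit was not always enough; inconclusive = only one of those two conditions holds; inactive = neither condition holds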
# T cruzi growth-2: inhibitors of T. cruzi proliferation; AID 651739; 5,600 tested, 72% active; shares compounds with T cruzi growth-1; inhibition, % at 8.35 µM; T. cruzi beta-gal in NIH3T3, GalScreen luminescence, 90 h;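 active = mean replicate inhibition above about 95% and at least 55% of replicates individually reaching it, limit read from the data; inconclusive = only one of the two criteria is met; inactive = neither criterion is met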
# T cruzi growth-3: inhibitors of T. cruzi proliferation; inhibition, % at 2.09 µM; 5,600 tested, 21% active; T. cruzi beta-gal in NIH3T3, GalScreen luminescence, 90 h; shares compounds with T cruzi growth-1;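 active = mean inhibition above about 95%, with at least 55% of replicates also reaching it, limit read from the data; inconclusive = meets just one of the two conditions; inactive = meets neither condition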;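 also: plate controls were neutral control median for no effect and positive control median for full effect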
# 3T3 cytotox: kills mouse NIH/3T3 fibroblasts. 5,600 tested, 14% active. cytotoxicity (signal decrease), % at 8.35 µM. shares compounds with T cruzi growth-1. NIH/3T3 viability, CellTiter-Glo ATP luminescence, 90 h;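 active = mean signal decrease across replicates above about 35% based on untreated-well scatter, with enough replicates individually passing, limit read from the data; inconclusive = no rule stated though some were filed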;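 also: 0% = median of neutral control wells and 100% = median of positive control wells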
# NIH3T3 tox 2: NIH/3T3 (mouse) viability loss; shares compounds with T cruzi growth-1; NIH/3T3 viability, CellTiter-Glo ATP luminescence, 90 h; inhibition, % at 24.9 µM; 5,600 tested, 56% active;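 active = mean loss of cell viability signal at or above a set limit, and enough replicates individually reaching it; inconclusive = meets only the mean limit or only the replicate share; inactive = meets neither condition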;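 also: 0% = median of neutral control wells and 100% = median of positive control wells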
# An asterisk follows results filed as active; ? = inconclusive; nt = no result given.
SMILES,Pf Dd2 growth,GASC1 inh,IDH1 R132H inh,T cruzi growth-1,T cruzi growth-2,T cruzi growth-3,3T3 cytotox,NIH3T3 tox 2
N#C[C@H]1[C@@H](c2ccccc2-c2ccc(F)cc2)[C@@H](CO)N1C(=O)NC1CCCCC1,61,-2,nt,nt,nt,nt,nt,nt
C[C@@H]1CN([C@@H](C)CO)C(=O)c2cc(NC(=O)c3ccccc3)ccc2O[C@@H](C)CCCCO[C@H]1CN(C)C(=O)c1ccccc1,-52,7,-6,?,91,0,-2,0
COCC#Cc1ccc2c(c1)O[C@@H](CN(C)Cc1ccccc1)[C@H](C)CN([C@H](C)CO)S2(=O)=O,-70,-4,-1,109*,93,45,53*,106*
COc1cccc(C#Cc2ccc([C@H]3[C@@H](C#N)N[C@@H]3CO)cc2)c1,-29,-1,nt,98*,100*,101*,19,54*
CC1(C)CC(NC(=O)C(=O)NCC2COc3ccccc3O2)CC(C)(C)N1 (stereo not drawn),nt,nt,0,nt,nt,nt,nt,nt
CC(C)C#Cc1ccc2c(c1)O[C@@H](CN(C)C(=O)C1CCCCC1)[C@@H](C)CN([C@@H](C)CO)S2(=O)=O,-30,0,nt,?,102*,83,17,107*
CCOC(=O)c1c(NC(=O)Cn2c(=O)oc3ccccc32)sc(C(C)=O)c1C,nt,nt,0,nt,nt,nt,nt,nt
Cc1ccc(S(=O)(=O)N(C)C[C@@H]2Oc3cc(C#CC4CCCC4)ccc3S(=O)(=O)N([C@@H](C)CO)C[C@H]2C)cc1,-69,6,0,127*,101*,99*,46*,77*
CC(C)NC[C@H]1[C@@H](c2ccc(-c3cccc(F)c3)cc2)[C@@H](CO)N1CC1CC1,-22,0,nt,109*,68,12,-1,105*
COc1ccc(N(C(C)C(=O)Nc2ccc(Br)cc2F)S(C)(=O)=O)cc1 (stereo not drawn),nt,nt,0,nt,nt,nt,nt,nt
COc1ccc(S(=O)(=O)Nc2ccc3c(c2)OC[C@@H](C)N(Cc2cc(F)ccc2F)C[C@@H](C)[C@H](OC)CN(C)C3=O)cc1,-39,0,0,122*,110*,83,-14,-9
CCCC#Cc1ccc2c(c1)O[C@@H](CN(C)Cc1ccc3c(c1)OCO3)[C@@H](C)CN([C@@H](C)CO)S2(=O)=O,-75,-1,-1,126*,89,103*,29,105*
C[C@@H]1CN([C@@H](C)CO)C(=O)c2cccc(NS(=O)(=O)c3ccc(F)cc3)c2O[C@H]1CN(C)Cc1ccc(C(=O)Nc2ccccc2N)cc1,-68,-1,3,nt,nt,nt,nt,nt
C[C@@H]1CN([C@@H](C)CO)C(=O)c2cccc(NC(=O)C3CC3)c2O[C@H]1CN(C)Cc1ccc(C(=O)Nc2ccccc2N)cc1,-54,-1,1,99*,106*,94,-9,6
O=C(CCCCCC(=O)Nc1ccccc1O)N/N=C/c1ccc2c(c1)CCO2,nt,nt,0,nt,nt,nt,nt,nt
C[C@H]1CN([C@@H](C)CO)C(=O)c2cccc(NC(=O)c3ccc(-c4nccs4)cc3)c2O[C@@H]1CN(C)Cc1ccc(-c2ccccc2)cc1,-84*,-4,0,99*,107*,68,-3,-14
C[C@@H]1CCCCO[C@@H](CN(C)C(=O)Nc2ccccc2)[C@@H](C)CN([C@@H](C)CO)C(=O)c2cc(NC(=O)Nc3ccc(F)cc3)ccc2O1,nt,-1,3,nt,nt,nt,nt,nt
CCC(=O)N1CCCCN2[C@@H](CO)[C@@H](c3ccc(/C=C/c4ccccc4)cc3)[C@@H]2C1,-23,-3,nt,118*,99*,80,7,105*
Cc1ccc(-c2nc3ncccc3o2)cc1NC(=O)COc1cc(Cl)c(Cl)cc1Cl,nt,nt,1,nt,nt,nt,nt,nt
Cc1ccc(S(=O)(=O)N(C)C[C@H]2OCCCC[C@H](C)Oc3ccc(NS(=O)(=O)c4ccccc4)cc3C(=O)N([C@H](C)CO)C[C@@H]2C)cc1,-56,-1,2,99,nt,nt,nt,nt
CCc1ccc(C(Nc2cc(C)ccn2)c2ccc3cccnc3c2O)cc1 (stereo not drawn),nt,nt,0,nt,nt,nt,nt,nt
O=C(NCC(O)c1ccccc1)c1ccc(S(=O)(=O)N2CCOCC2)cc1 (stereo not drawn),nt,nt,3,nt,nt,nt,nt,nt
C[C@H](CO)N1C[C@H](C)[C@@H](CN(C)Cc2ccc(-c3ccccc3)cc2)Oc2c(NC(=O)NC3CCCCC3)cccc2C1=O,-39,nt,nt,105*,106*,89,-30,104*
C[C@@H]1CN([C@@H](C)CO)C(=O)c2cc(NC(=O)Cc3ccccc3)ccc2O[C@@H](C)CCCCO[C@H]1CN(C)C(=O)Nc1ccccc1,-18,-1,-1,nt,nt,nt,nt,nt
CCC(=O)N1C[C@@H]2[C@H](c3ccccc31)[C@@H](CO)N2C(=O)CC,-76,-4,nt,102*,7,3,-11,-13
SMILES,Pf Dd2 growth,GASC1 inh,IDH1 R132H inh,T cruzi growth-1,T cruzi growth-2,T cruzi growth-3,3T3 cytotox,NIH3T3 tox 2
CCn1c(SCc2nc3ccccc3c(=O)[nH]2)nnc1-c1ccccc1C,nt,nt,1,nt,nt,nt,nt,nt
COCC#Cc1ccc([C@H]2[C@@H](CO)N3CCCCN(S(=O)(=O)c4ccc(OC)cc4)C[C@@H]23)cc1,-46,0,nt,?,100*,42,34,34*
O=C(C1CC1)N1CCCCN2[C@@H](CO)[C@H](c3ccc(C#CC4(O)CCCC4)cc3)[C@@H]2C1,20,nt,nt,77,nt,nt,nt,nt
C[C@@H]1CN([C@@H](C)CO)C(=O)c2cccc(NC(=O)c3ccc(-c4nccs4)cc3)c2O[C@H]1CN(C)CC1CCCCC1,-70,0,2,99*,117*,74,7,15
COc1ccc([N+](=O)[O-])cc1NC(=O)CN(C)S(=O)(=O)c1ccc(Cl)cc1,nt,nt,0,nt,nt,nt,nt,nt
C[C@@H]1CCCCO[C@H](CN(C)Cc2ccc(Cl)c(Cl)c2)[C@H](C)CN([C@@H](C)CO)C(=O)c2cc(NC(=O)Nc3ccc4c(c3)OCO4)ccc2O1,-86*,-2,1,101*,96*,117*,19,-1
O=S(=O)(c1ccc(F)cc1)N1CCCCN2[C@H](C1)[C@H](c1ccc(C#CC3CCCC3)cc1)[C@@H]2CO,6,nt,nt,116*,97*,87,27,54*
O=S(=O)(c1ccc(F)cc1)N1CC[C@@H]2[C@@H](CO)Nc3ccc(C#Cc4cccc(F)c4)cc3[C@@H]21,-10,-3,nt,nt,nt,nt,nt,nt
Cc1ccnc(SCC(=O)Nc2ccccc2C)n1,nt,nt,0,nt,nt,nt,nt,nt

# Assay outcomes from PubChem.
